Our source for the cytotoxicity values is ChEMBL document CHEMBL4513216, “Probing the Open Global Health Chemical Diversity Library for Multistage-Active Starting Points for Next-Generation Antimalarials” (ACS Infect Dis, 2020).

Structures are written as SMILES.

This series is described as follows: Toxicity liver stage against HepG2, at 10uM. Format: cell-based. The arrangement: test concentration 10 uM, cell line HepG2-A16-CD81EGFP. Particulars: human, HepG2-A16-CD81EGFP cells; read-out: INHIBITION
Summed up:
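Uninfected HepG2-A16-CD81EGFP cells, 3 × 10^3 per well, 1536-well, plated on prespotted compound at 10 μM final, parasite-free screening media added to match infected plates; puromycin 10 μM positive, DMSO 0.5% negative; run in parallel with 48 h PbLuc assay at 37 °C, 5% CO2; viability by CellTiter-Glo luminescence, normalized to controls.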

For `CC(=O)N1CC2(CCCC2)c2ccccc21`, the cytotoxicity at 10 µM was 0.83%.
The result for `CC(C)c1ncncc1C(=O)N1CCN(Cc2cccnc2)CC1` reads -5.85%.
In the case of `CC(=O)N(Cc1noc(C)n1)C1CCN(Cc2cc(C)on2)C1` (configuration not stated), the cytotoxicity at 10 µM is 4.38%.
For the molecule `CS(=O)(=O)c1ccc(CNC(=O)N2CCC(C(N)=O)C2)cc1` (configuration not stated), the cytotoxicity at 10 µM is -8.03%.
Regarding `COc1cc(N2CCC3(CC2)CC(N2CCOCC2)C3)ncn1`, the cytotoxicity at 10 µM was -6.81%.
In the case of `COCCOc1ccc(NC(=O)N2CCCC2c2ccsc2)cn1` (configuration not stated), the cytotoxicity at 10 µM is -8.33%.
In the case of `O=C(NCCCn1cncn1)c1ccc(-c2ccco2)[nH]c1=O`, the cytotoxicity at 10 µM worked out at 2.87%.
For `CCCOc1c(CNC2CCSC2)cccc1OC` (configuration not stated), the cytotoxicity at 10 µM came out at 4.36%.
With `CSc1ccc(C(=O)N2C[C@@H]3CC[C@H]2CN(Cc2cccnc2)C3)cc1`, the cytotoxicity at 10 µM was -7.38%.
The result for `O=C(NCC1CCCO1)c1csc(Cc2ccccc2)n1` (configuration not stated) reads -110%; that for `CN(Cc1cccnc1N)Cc1cccc2ncccc12`, 53.8%; that for `Cn1nnc2c1CCN(CC1CC1)C2COCC1CC1` (configuration not stated), -110%.
The result for `CCc1cnc(CN2CCC(N(Cc3noc(CC)n3)C(C)=O)C2)o1` (configuration not stated) reads -4.17%.
The same measure for `Cc1nc(CN2CCOCC3(CCCN(c4cnccn4)C3)C2)cs1` (configuration not stated): -1.81%; for `CC1CCCCN1C(=O)c1cn(-c2ccc(C(F)(F)F)cn2)nn1` (configuration not stated): -56.5%.
As to `Cn1ccnc1CCNC(=O)C1CCCN(Cc2cccc(F)c2)C1` (configuration not stated), the cytotoxicity at 10 µM was -6.87%.
The same measure for `CN(C)C(=O)c1coc(COc2ccccc2)n1`: -7.3%.
The result for `O=S(=O)(Cc1cccc(F)c1)Nc1cc(Cl)ccn1` reads -8.69%; that for `COc1ccccc1CN1CC[C@]2(C[C@H](OC)CO2)C1`, -11.1%; that for `Cn1ccnc1C(=O)N[C@@H]1CN(Cc2ccoc2)[C@@H]2CCCO[C@@H]21`, -99.9%.
For the molecule `COCCOCC1(CNCc2cccc(OC)c2)C[C@@H](O)[C@@H](O)C1` (some centres not stated), the cytotoxicity at 10 µM came out at 0.994%.
The result for `CCNC(=O)CN1CCC(c2cc(OC)cc(OC)c2)C1` (configuration not stated) reads -5.66%.
The result for `COCC1(C(=O)N2CCC(c3nccn3CC3CC3)CC2)CCC1` reads 4.5%; that for `Cc1cc(Cc2ccccc2F)cc(C2CCCNC2)n1` (configuration not stated), 0.00505%; that for `CCc1n[nH]c(C2CN(C(=O)c3ccc4c(c3)CCC4)CCO2)n1` (configuration not stated), -13.1%.
In the case of `CC(C)N(CCS(C)(=O)=O)Cc1csc(Cc2ccc(Cl)cc2)n1`, the cytotoxicity at 10 µM is -40.6%.
`Cc1cc(CN2Cc3ccccc3CC2c2nnc(C)o2)on1` (configuration not stated): the cytotoxicity at 10 µM was -0.962%.
Turning to `CC(=O)C(Cc1ccccc1)NC(=O)CSc1nncn1C` (configuration not stated), the cytotoxicity at 10 µM is 3.16%.
The result for `CCOC(=O)CNC(=O)NCc1cccn1Cc1ccccc1C` reads 4.9%.
`CCN1CCN(C2CCN(CCOc3ccc(F)cc3)CC2)C1=O`: the cytotoxicity at 10 µM is -5.38%.
`CN(Cc1ccccc1-n1cccn1)c1nc(N)nc2c1CCNCC2`: the cytotoxicity at 10 µM is -12.2%.
The result for `Cc1n[nH]c(C2CN(CC(=O)NCc3ccco3)CCO2)n1` (configuration not stated) reads 23%; that for `CC(C)CC(NC(=O)c1cnn(C)c1)C(=O)Nc1cc[nH]n1` (configuration not stated), -3.38%; that for `Cc1nccn1-c1ccc(C(C)NCCc2ccccn2)cc1` (configuration not stated), 10.4%.
As for `COc1ccc(-c2cc(C3(O)CCOC(C)(C)C3)on2)cc1` (configuration not stated), the cytotoxicity at 10 µM was -3.12%.
For `O=C(c1cnccn1)N1CCN2C[C@H](OCc3ccccc3F)C[C@H]2C1`, the cytotoxicity at 10 µM was -2.16%.
The result for `CCc1nc(C)c(CNC(=O)CCCN2CCCCC2)s1` reads -4.65%.
The result for `O=C(O)c1cn(CC2CCCN(c3cnc4ccccc4n3)C2)nn1` (configuration not stated) reads 1.57%; that for `CCCn1nnnc1COc1cc(OC)ccc1C(N)=O`, -4.42%; that for `Cc1cc(OCc2ccc(C(=O)O)s2)ccc1Cl`, 12.2%.
`CC(Cn1cccn1)NCc1nc(-c2ccccn2)no1` (configuration not stated): the cytotoxicity at 10 µM is -5.17%.
As for `CC(C)(C)OC(=O)N1CC(=O)N(CCc2ccccc2)CC(O)C1` (configuration not stated), the cytotoxicity at 10 µM was -12.9%.
`CN(C)C(=O)[C@@H]1C[C@@H]2[C@@H](CCN2Cc2nccs2)O1`: the cytotoxicity at 10 µM was -1.42%.
The result for `Cn1nnc2c1C(COCC1CC1)CN(C(=O)Cc1ccccn1)C2` (configuration not stated) reads 13.5%; that for `O[C@]12CCNC[C@H]1CN(c1ccnc3ccccc13)CC2`, 8.33%; that for `CO[C@H]1CNC[C@@H]1NC(=O)c1cc(C)nc2ccc(C)cc12`, 1.25%.
In the case of `COc1ccc(-c2nc(CNC3CCc4nc(C)nn4C3)no2)cc1` (configuration not stated), the cytotoxicity at 10 µM is -3.42%.
The result for `Cc1ccc(C(=O)N2CC[C@H]3[C@@H]2CCC(=O)N3c2cccnc2)o1` reads -106%.
The result for `CC(C(=O)NCc1ccnc(N2CCCCCC2)c1)n1cccn1` (configuration not stated) reads -15.8%; that for `COc1ccccc1N1CCC(CNCc2cccc(O)c2)C1` (configuration not stated), -9.04%; that for `Cc1nccc(-c2cccc(NCC(=O)N3CCc4sccc4C3)c2)n1`, 1.06%.
As for `Nc1nc2c(c(N3CCCC3)n1)CCN(Cc1ccccn1)CC2`, the cytotoxicity at 10 µM was -35.3%.
The result for `c1csc(CN2CC[C@H]3O[C@@H](COCC4CC4)CC[C@H]32)c1` reads -74.8%.
As for `NC(=O)CC1CCN(C(=O)NCC2(c3ccccc3F)CC2)CC1`, the cytotoxicity at 10 µM came out at 35.2%.
Regarding `Cc1cc(CNC(=O)N2CCN(c3ccccc3)CC2)no1`, the cytotoxicity at 10 µM is 5.27%.
The same measure for `CCc1ccc(NC(=O)c2cnc(N3CCCC3)nc2C)cc1`: 0.709%; for `O=C(NCc1cccs1)C1CNCC12CCOCC2` (configuration not stated): -5.43%.
The same measure for `Cc1cc(CN2CCC(CNC(=O)C3(c4ccccc4)CC3)C2)[nH]n1` (configuration not stated): -145%; for `COc1ccc(C(C)NCc2c[nH]nc2C)cc1Br` (configuration not stated): -5.57%; for `CC(=O)N1CC2(CCN(S(=O)(=O)N(C)C)CC2)C2(CCNC2=O)C1` (configuration not stated): -6.9%.
The same measure for `Cc1cc(C)n(CC2CCCCN2C(=O)c2ccc3c(c2)OCO3)n1` (configuration not stated): 5.44%; for `COc1ccc(F)cc1CN(CC(N)=O)C(C)C`: -1.68%; for `COc1cccc(OC)c1CN1CCC2(CC(Nc3ccncn3)C2)C1` (configuration not stated): 3.71%.
Regarding `COCCCNC(=O)Cc1cc(-c2ccccc2)on1`, the cytotoxicity at 10 µM was -7.39%.
Regarding `CC(CO)CN(Cc1ccccc1)Cc1c[nH]cn1` (configuration not stated), the cytotoxicity at 10 µM is 6.04%.
The result for `Cc1ccc(C(=O)N2CCC3(CC2)CCN(Cc2ccccn2)C3=O)o1` reads 2.49%; that for `CCn1nccc1CNC(=O)C1CCCO1` (configuration not stated), -2.21%.
The result for `CC(=O)NCc1cc2n(n1)CCN(Cc1cccc(CCN)c1)C2` reads -19.5%.
The same measure for `COc1ccc(-c2n[nH]cc2CN(C)CCCN2CCOCC2)c(F)c1`: -2.26%; for `CC(=O)c1ccc(C(=O)N2C[C@@H](CN3CCCC3)[C@@H](CO)C2)cc1`: -0.434%; for `Cc1csc(CNC(=O)N(C)Cc2ccc([S+](C)[O-])cc2)n1` (configuration not stated): 4.53%.
Take `CCn1ncnc1C(C)NC(=O)C1CCN(C(=O)COC)CC1` (configuration not stated): the cytotoxicity at 10 µM was 2.82%.
Consider `CC(=O)c1cnc(N(C)Cc2cc(C)cc(C)n2)nc1C`, for which the cytotoxicity at 10 µM is 8.81%.
The result for `Cc1cc(NC(=O)NCC(O)c2ccc(Cl)cc2Cl)n(C)n1` (configuration not stated) reads -5.38%.
For `Cc1ncsc1CN1CCOC(C)(C(=O)N(C)C)C1` (configuration not stated), the cytotoxicity at 10 µM came to 12.1%.
Turning to `COc1ccc(N(CCC(N)=O)C(=O)CSc2ccc(F)c(F)c2)cc1`, the cytotoxicity at 10 µM is 4.13%.
The same measure for `CNS(=O)(=O)c1ccc(C(=O)N2CCCC(n3cccn3)C2)cc1` (configuration not stated): -7.95%; for `CCc1nc2ccccc2n1C(CC)C(=O)N(C)CCc1noc(C)n1` (configuration not stated): 3.02%.
The same measure for `c1cncc(-c2noc(CNC3CCCN(c4cccnn4)C3)n2)c1` (configuration not stated): 3.26%; for `O=C(c1ccccc1F)N1CC2(CCNCC2)c2cc(Cl)ccc21`: -3.31%.
Consider `CCCc1nc(CN2CCCC2Cn2cncn2)no1` (configuration not stated), for which the cytotoxicity at 10 µM was -2%.
The same measure for `COCCN1CC[C@@H]2OC(COCC(=O)N3CCCC3)CC[C@@H]21` (some centres not stated): -3.29%; for `O=C1CC(c2ccc3c(c2)OCO3)c2c(n3ccsc3nc2=O)N1` (configuration not stated): 8.38%.
The same measure for `O=C(CNC(=O)c1ccoc1)NC(c1ccc(F)cc1)C(F)(F)F` (configuration not stated): -2.51%; for `CC(=O)N1CCCn2c(nc(CNS(=O)(=O)C3CC3)cc2=O)C1`: 2.71%; for `CCc1n[nH]c(C2CN(C(=O)CCc3cccs3)CCO2)n1` (configuration not stated): 5.73%.
As for `O=C([C@H]1C[C@H]2OCC[C@H]2N(CCc2ccccc2)C1)N1CCCCO1`, the cytotoxicity at 10 µM worked out at 0.307%.
The result for `CS(=O)(=O)NC(=O)c1cc(Cl)c2c(c1)OCCCO2` reads -4.94%; that for `O=C1CCC(=O)N1CCN1CCN(c2cc(F)ccc2F)CC1`, 9.44%; that for `CCN(C)S(=O)(=O)N(CC)Cc1ccc2c(c1)OCO2`, -6.62%.
Regarding `O=C(NC1CCCC1)c1cc2c(s1)CCN2C(=O)c1ccccc1`, the cytotoxicity at 10 µM was determined as 6.55%.
Regarding `CC(CN1CCCC1=O)NC(=O)Nc1cccnc1-n1cccn1` (configuration not stated), the cytotoxicity at 10 µM is -170%.
The same measure for `O=C(NCC1(O)COCCN(Cc2cccc(O)c2)C1)c1cscn1` (configuration not stated): -2.28%; for `CCc1nc(NC(=O)N(C)Cc2ccoc2)nn1C`: 0.79%.
The result for `CCS(=O)(=O)N1CCC2(CCCC(=O)N2C)CC1` reads 0.817%; that for `CCn1ncc2c1CCCC2NCc1ccc(C)s1` (configuration not stated), -6.73%.
`CCN1CCCC1CNC(=O)Cc1c(C)n[nH]c1-c1ccc(OC)cc1` (configuration not stated): the cytotoxicity at 10 µM is -3.72%.
